Source: ChEMBL document CHEMBL4261600 (Eur J Med Chem, 2018)

Legend:
[1] = test system: Tyrosine-protein kinase ABL1 (Homo sapiens), P00519 [T315I]; assay: Binding affinity to human non-phosphorylated ABL1 T315I mutant (S229 to K512 residues) expressed in mammalian expression system assessed as remaining unbound target protein level at 1000 nM by Kinomescan method relative to control
Method in brief: (§1)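 KINOMEscan competition-binding profiling across the panel of 468 kinases and mutants, with inhibitor tested at 1 μM. Binding is expressed as percent of control, with DMSO as the reference control.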

[2] = molecular target: Dual specificity protein kinase CLK1 (Homo sapiens) (UniProt P49759); assay: Binding affinity to wild-type human full length CLK1 (M1 to I484 residues) expressed in bacterial expression system assessed as remaining unbound target protein level at 1000 nM by Kinomescan method relative to control
Method in brief: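 KINOMEscan competitive binding profile at 1 μM inhibitor. Remaining target binding reported as percent of DMSO control.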

[3] = molecular target: Serine/threonine-protein kinase PAK 6 (Homo sapiens) (UniProt Q9NQU5); assay: Binding affinity to wild-type human partial length PAK6 (N298 to C681 residues) expressed in bacterial expression system assessed as remaining unbound target protein level at 1000 nM by Kinomescan method relative to control
[4] = molecular target: Serine/threonine-protein kinase 38 (Homo sapiens) (UniProt Q15208); assay: Binding affinity to wild-type human partial length NDR1 (N33 to E449 residues) expressed in mammalian expression system assessed as remaining unbound target protein level at 1000 nM by Kinomescan method relative to control
[5] = molecular target: Mitogen-activated protein kinase kinase kinase 19 (Homo sapiens) (UniProt Q56UN5); assay: Binding affinity to wild-type human partial length YSK4 (T1019 to H1328 residues) expressed in mammalian expression system assessed as remaining unbound target protein level at 1000 nM by Kinomescan method relative to control
[6] = test system: Tyrosine-protein kinase ABL1 (Homo sapiens), P00519 [F317I]; assay: Binding affinity to human phosphorylated ABL1 F317I mutant (S229 to K512 residues) expressed in mammalian expression system assessed as remaining unbound target protein level at 1000 nM by Kinomescan method relative to control
Method in brief: (§2)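 Single-point competition binding screen across a panel of 468 kinases and mutants, with the inhibitor at 1 μM. Binding is read out as percent of a DMSO control, and targets below 1 percent control were classed as strong binders.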

[7] = Antiproliferative activity against Chinese hamster CHL cells after 72 hrs by Celltiter-Glo assay; settings: Cricetulus griseus
[8] = AUC (0 to t) in mouse at 3 mg/kg, iv by LC-MS/MS analysis; format: ADME, organism-based; settings: in vivo
Method in brief: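 Non-compartmental PK. Male SD rats 190-210 g, mice and beagle dogs acclimatized one week, fasted 12 h with water, split into iv and po groups (mice 48, rats 6, dogs 6). iv 3/3/2 mg/kg (mice/rats/dogs); po 10/20/10 mg/kg; vehicle DMSO in 5% glucose water. Blood at 2 or 5 to 720 min; plasma protein-precipitated with methanol, caffeine internal standard, LC-MS/MS.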

[9] = molecular target: Uncharacterized serine/threonine-protein kinase SBK3 (Homo sapiens) (UniProt P0C264); assay: Binding affinity to wild-type human partial length SgK110 (L22 to R329 residues) expressed in bacterial expression system assessed as remaining unbound target protein level at 1000 nM by Kinomescan method relative to control
[10] = molecular target: Phosphatidylinositol 5-phosphate 4-kinase type-2 beta (Homo sapiens) (UniProt P78356); assay: Binding affinity to wild-type human full length PIP5K2B (M1 to T416 residues) expressed in bacterial expression system assessed as remaining unbound target protein level at 1000 nM by Kinomescan method relative to control
Method in brief: (§3)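 Profiled in a KINOMEscan binding panel with the inhibitor at a single concentration of 1 μM. Binding to each kinase was read out as percent of control, relative to a DMSO control. Strong binders were defined as those with a percent control value below 1.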

[11] = molecular target: Serine/threonine-protein kinase Nek7 (Homo sapiens) (UniProt Q8TDX7); assay: Binding affinity to wild-type human full length NEK7 (M1 to S302 residues) expressed in bacterial expression system assessed as remaining unbound target protein level at 1000 nM by Kinomescan method relative to control; method in brief: as §2
[12] = molecular target: Phosphatidylinositol 4-phosphate 5-kinase type-1 gamma (Homo sapiens) (UniProt O60331); assay: Binding affinity to wild-type human partial length PIP5K1C (M1 to T668 residues) expressed in mammalian expression system assessed as remaining unbound target protein level at 1000 nM by Kinomescan method relative to control
[13] = test system: Epidermal growth factor receptor (Homo sapiens), P00533 [L858R]; assay: Binding affinity to human partial length EGFR L858R mutant (R669 to V1011 residues) expressed in bacterial expression system assessed as remaining unbound target protein level at 1000 nM by Kinomescan method relative to control; method in brief: as §1
[14] = molecular target: Interleukin-1 receptor-associated kinase 4 (Homo sapiens) (UniProt Q9NWZ3); assay: Binding affinity to wild-type human partial length IRAK4 (M1 to S460 residues) expressed in mammalian expression system assessed as remaining unbound target protein level at 1000 nM by Kinomescan method relative to control
Method in brief: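 KINOMEscan binding panel of 468 kinases/mutants. Inhibitor was tested at a single concentration of 1 μM. Binding is reported as percent of control, defined relative to a DMSO control.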

[15] = molecular target: cAMP-dependent protein kinase catalytic subunit beta (Homo sapiens) (UniProt P22694); assay: Binding affinity to wild-type human full length PKAC-beta (M1 to F351 residues) expressed in bacterial expression system assessed as remaining unbound target protein level at 1000 nM by Kinomescan method relative to control; method in brief: as §3
[16] = molecular target: Serine/threonine-protein kinase NLK (Homo sapiens) (UniProt Q9UBE8); assay: Binding affinity to wild-type human full length NLK (M13 to E527 residues) expressed in bacterial expression system assessed as remaining unbound target protein level at 1000 nM by Kinomescan method relative to control; method in brief: as §2
[17] = molecular target: Dual specificity mitogen-activated protein kinase kinase 7 (Homo sapiens) (UniProt O14733); assay: Binding affinity to wild-type human full length MKK7 (M1 to R419 residues) expressed in mammalian expression system assessed as remaining unbound target protein level at 1000 nM by Kinomescan method relative to control; method in brief: as §2
[18] = molecular target: Cyclin-dependent kinase 9 (Homo sapiens, UniProt P50750); assay: Inhibition of CDK9 in human MV4-11 cells assessed as decrease in RNA polymerase 2 phosphorylation at Ser 2 residues in CTD domain after 2 hrs by immunoblotting analysis; format: cell-based
[19] = molecular target: Serine/threonine-protein kinase ULK3 (Homo sapiens) (UniProt Q6PHR2); assay: Binding affinity to wild-type human partial length ULK3 (M1 to Q290 residues) expressed in mammalian expression system assessed as remaining unbound target protein level at 1000 nM by Kinomescan method relative to control
[20] = molecular target: Tyrosine-protein kinase FRK (Homo sapiens) (UniProt P42685); assay: Binding affinity to wild-type human partial length FRK (A215 to F503 residues) expressed in bacterial expression system assessed as remaining unbound target protein level at 1000 nM by Kinomescan method relative to control
Sequence of Tyrosine-protein kinase FRK (Homo sapiens) (P42685 whole entry, the tested form may be a part): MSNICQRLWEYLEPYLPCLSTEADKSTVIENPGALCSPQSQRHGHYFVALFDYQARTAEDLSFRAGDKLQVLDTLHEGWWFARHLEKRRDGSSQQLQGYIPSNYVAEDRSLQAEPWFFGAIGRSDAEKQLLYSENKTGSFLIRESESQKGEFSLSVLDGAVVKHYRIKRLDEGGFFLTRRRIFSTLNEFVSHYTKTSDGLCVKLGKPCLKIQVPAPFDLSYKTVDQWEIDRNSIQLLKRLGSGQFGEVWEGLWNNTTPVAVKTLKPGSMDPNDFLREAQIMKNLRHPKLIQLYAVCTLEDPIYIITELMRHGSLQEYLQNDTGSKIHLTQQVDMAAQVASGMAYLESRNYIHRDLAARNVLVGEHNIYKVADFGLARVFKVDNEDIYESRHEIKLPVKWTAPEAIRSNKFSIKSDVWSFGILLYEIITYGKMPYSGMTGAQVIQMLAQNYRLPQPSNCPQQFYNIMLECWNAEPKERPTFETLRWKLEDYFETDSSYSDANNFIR

Sequence of Cyclin-dependent kinase 9 (P50750 whole entry, the tested form may be a part): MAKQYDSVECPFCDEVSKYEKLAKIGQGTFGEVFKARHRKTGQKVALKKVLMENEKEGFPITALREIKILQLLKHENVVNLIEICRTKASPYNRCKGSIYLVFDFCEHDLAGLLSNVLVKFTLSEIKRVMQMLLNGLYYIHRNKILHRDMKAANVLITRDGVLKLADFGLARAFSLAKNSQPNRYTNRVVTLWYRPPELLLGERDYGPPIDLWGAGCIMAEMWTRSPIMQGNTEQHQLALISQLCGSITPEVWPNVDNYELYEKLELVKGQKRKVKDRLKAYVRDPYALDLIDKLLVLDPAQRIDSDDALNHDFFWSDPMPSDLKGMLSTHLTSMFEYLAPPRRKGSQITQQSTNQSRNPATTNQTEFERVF
Sequence of Serine/threonine-protein kinase PAK 6 (Homo sapiens) (Q9NQU5 whole entry, looked up, the tested form may be a part): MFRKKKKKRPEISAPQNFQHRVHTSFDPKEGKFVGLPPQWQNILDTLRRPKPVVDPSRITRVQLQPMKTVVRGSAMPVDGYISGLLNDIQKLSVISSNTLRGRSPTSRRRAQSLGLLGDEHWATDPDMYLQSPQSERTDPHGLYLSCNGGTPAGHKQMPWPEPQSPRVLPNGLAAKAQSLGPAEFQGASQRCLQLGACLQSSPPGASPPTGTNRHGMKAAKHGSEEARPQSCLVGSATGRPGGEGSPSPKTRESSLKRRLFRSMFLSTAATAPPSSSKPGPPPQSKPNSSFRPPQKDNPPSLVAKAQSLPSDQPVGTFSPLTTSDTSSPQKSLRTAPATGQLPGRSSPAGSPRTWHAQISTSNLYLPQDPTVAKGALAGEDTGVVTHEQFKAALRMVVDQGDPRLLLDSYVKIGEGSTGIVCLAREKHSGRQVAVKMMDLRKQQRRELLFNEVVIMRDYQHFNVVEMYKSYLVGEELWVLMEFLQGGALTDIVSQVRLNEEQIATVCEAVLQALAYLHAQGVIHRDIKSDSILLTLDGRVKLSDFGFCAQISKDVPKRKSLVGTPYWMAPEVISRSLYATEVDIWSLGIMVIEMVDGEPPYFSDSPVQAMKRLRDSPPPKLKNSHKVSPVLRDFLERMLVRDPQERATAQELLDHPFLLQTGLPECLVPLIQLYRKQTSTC
Sequence of Serine/threonine-protein kinase ULK3 (Homo sapiens) (Q6PHR2 whole entry, the tested form may be a part): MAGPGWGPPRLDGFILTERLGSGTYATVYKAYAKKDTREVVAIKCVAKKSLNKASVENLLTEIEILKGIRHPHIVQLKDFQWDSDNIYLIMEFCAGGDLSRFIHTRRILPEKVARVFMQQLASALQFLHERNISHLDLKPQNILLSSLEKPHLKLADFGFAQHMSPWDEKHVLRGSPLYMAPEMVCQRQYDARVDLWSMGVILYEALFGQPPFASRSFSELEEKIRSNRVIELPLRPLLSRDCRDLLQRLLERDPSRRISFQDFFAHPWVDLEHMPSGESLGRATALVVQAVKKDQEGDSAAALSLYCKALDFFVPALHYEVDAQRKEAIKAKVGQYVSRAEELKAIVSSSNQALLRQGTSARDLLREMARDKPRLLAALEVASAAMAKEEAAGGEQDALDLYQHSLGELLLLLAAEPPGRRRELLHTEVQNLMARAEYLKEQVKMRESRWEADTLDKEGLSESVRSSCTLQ
Sequence of Phosphatidylinositol 5-phosphate 4-kinase type-2 beta (Homo sapiens) (P78356 whole entry, the tested form may be a part): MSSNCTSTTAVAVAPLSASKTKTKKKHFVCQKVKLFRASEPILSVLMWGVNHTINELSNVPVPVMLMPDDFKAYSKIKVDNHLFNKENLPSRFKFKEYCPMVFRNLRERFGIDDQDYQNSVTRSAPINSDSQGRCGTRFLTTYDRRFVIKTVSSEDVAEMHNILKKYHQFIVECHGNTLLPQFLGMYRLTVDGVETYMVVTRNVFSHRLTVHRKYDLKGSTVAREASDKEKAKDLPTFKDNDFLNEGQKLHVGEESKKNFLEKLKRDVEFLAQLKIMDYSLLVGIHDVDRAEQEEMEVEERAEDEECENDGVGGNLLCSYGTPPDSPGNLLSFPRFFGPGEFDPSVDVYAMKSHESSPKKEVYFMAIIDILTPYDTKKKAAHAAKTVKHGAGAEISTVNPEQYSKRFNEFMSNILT
Sequence of Uncharacterized serine/threonine-protein kinase SBK3 (Homo sapiens) (P0C264 whole entry, the tested form may be a part): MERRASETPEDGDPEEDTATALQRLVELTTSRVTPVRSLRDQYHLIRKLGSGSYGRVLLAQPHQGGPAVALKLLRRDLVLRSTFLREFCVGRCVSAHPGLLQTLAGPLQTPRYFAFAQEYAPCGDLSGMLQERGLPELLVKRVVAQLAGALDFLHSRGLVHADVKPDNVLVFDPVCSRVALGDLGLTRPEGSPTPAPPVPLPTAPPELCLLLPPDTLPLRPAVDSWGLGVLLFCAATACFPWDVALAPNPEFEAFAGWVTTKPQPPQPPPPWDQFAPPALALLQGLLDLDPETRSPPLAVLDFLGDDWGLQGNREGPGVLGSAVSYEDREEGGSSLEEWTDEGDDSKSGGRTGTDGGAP
Sequence of Dual specificity protein kinase CLK1 (Homo sapiens) (P49759 whole entry, looked up, the tested form may be a part): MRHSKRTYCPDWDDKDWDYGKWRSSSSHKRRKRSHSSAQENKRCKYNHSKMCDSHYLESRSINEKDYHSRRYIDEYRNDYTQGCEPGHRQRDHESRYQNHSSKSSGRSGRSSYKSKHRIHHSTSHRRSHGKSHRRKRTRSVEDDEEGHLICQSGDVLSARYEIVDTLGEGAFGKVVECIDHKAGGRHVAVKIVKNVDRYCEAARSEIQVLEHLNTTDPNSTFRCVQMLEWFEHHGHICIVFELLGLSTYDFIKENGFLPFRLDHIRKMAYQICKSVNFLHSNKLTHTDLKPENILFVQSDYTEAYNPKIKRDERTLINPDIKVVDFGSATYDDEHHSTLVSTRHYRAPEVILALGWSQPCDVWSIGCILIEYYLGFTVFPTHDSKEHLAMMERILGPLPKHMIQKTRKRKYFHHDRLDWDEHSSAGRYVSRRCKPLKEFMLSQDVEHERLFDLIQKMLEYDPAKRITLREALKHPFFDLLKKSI
Sequence of Serine/threonine-protein kinase NLK (Homo sapiens) (Q9UBE8 whole entry, the tested form may be a part): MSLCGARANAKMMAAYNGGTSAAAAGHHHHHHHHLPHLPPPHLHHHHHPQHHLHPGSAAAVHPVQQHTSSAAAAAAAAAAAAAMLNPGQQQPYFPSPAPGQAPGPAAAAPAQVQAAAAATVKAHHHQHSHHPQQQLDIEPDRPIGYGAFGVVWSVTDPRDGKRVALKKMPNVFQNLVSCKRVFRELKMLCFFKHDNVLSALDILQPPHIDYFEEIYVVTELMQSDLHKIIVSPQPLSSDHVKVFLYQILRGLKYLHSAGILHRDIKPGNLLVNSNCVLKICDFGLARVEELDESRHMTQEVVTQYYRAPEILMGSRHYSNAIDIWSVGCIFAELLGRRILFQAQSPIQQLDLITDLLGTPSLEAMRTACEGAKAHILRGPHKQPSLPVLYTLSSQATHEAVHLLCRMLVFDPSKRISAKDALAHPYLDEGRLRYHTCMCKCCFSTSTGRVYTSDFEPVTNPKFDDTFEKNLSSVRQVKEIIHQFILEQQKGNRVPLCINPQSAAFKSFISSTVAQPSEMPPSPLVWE
Sequence of Phosphatidylinositol 4-phosphate 5-kinase type-1 gamma (Homo sapiens) (O60331 whole entry, the tested form may be a part): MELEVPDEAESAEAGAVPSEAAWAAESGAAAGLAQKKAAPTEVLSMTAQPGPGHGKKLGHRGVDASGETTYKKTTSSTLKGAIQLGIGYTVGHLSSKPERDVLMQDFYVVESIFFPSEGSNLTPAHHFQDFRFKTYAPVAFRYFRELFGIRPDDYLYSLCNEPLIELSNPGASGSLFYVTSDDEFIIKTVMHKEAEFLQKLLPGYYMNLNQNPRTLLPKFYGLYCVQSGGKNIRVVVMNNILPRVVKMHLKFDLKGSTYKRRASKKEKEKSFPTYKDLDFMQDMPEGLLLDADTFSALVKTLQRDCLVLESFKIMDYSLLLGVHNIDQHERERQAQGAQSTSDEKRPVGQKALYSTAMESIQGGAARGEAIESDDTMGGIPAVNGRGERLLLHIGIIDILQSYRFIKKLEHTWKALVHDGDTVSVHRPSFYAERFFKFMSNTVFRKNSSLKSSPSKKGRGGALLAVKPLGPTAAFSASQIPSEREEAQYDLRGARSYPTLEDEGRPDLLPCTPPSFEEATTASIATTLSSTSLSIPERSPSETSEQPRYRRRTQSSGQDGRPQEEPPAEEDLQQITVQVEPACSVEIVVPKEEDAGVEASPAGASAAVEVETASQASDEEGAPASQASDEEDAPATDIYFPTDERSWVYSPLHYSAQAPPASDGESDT
Sequence of Serine/threonine-protein kinase Nek7 (Homo sapiens) (Q8TDX7 whole entry, looked up, the tested form may be a part): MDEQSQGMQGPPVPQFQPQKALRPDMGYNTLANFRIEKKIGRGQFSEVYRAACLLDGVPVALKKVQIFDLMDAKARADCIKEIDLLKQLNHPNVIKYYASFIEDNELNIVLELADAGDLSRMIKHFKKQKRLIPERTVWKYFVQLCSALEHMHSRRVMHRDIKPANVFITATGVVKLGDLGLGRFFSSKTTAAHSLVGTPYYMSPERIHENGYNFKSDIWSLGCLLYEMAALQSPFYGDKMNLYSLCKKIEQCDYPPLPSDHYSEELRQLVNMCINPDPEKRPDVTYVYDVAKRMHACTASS

Which results are given for COCCN[C@H]1CC[C@H](Nc2cc(-c3csc(NCC4(C#N)CCOCC4)n3)c(Cl)cn2)CC1?
Activity [1]: 100%; Activity [2]: 18%; Activity [3]: 92%; Activity [4]: 78%; Activity [5]: 72%; Activity [6]: 100%; GI50 [7]: 1.2 µM; AUC(0-t) [8]: 393 ng·h/mL; Activity [9]: 89%; Activity [10]: 100%; Activity [11]: 83%; Activity [12]: 100%; Activity [13]: 85%; Activity [14]: 81%; Activity [15]: 92%; Activity [16]: 100%; Activity [17]: 100%; EC50 [18]: < 0.1 µM; inhibition [18]: Dose-dependent effect; Activity [19]: 100%; Activity [20]: 96%
